# Screening data (PubChem)
# This is a sample that favours compounds with a hit; in the whole collection about 2.9% have one here.
# MIN6 prolif = inducers of MIN6 beta-cell proliferation, primary screen, ATP luminescence, uHTS | MIN6 cells proliferation, ATPlite luminescence, 48 h; cells starved in 0.2% serum; 100% = growth in 10% serum | proliferation, % at 10 µM | actives 0.29% (n = 330,000) | AID 2380, 2010;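 active = compounds whose signal lies at least 3.5 SD above the mean of all wells on their plate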;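 also: 0% = DMSO-treated cells in low-serum medium and 100% = 10% serum control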
# Rev-erbA mod = modulators of Rev-erb alpha DNA binding, primary screen, biochemical, FITC-DNA, fluorescence polarization, uHTS; Nuclear receptor subfamily 1 group D member 1 (Homo sapiens), P20393; Rev-erbα–FITC-DNA binding, 90 min; activity, % at 10 µM; actives 0.79% (n = 370,000); AID 1259318, 2017;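 active = activity above about 14%, limit read from the data; passing the limit was not always enough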;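 also: 0% = DMSO wells with 35 nM protein and 100% = DMSO wells with 750 nM protein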
# Target sequence (P20393 whole entry, looked up): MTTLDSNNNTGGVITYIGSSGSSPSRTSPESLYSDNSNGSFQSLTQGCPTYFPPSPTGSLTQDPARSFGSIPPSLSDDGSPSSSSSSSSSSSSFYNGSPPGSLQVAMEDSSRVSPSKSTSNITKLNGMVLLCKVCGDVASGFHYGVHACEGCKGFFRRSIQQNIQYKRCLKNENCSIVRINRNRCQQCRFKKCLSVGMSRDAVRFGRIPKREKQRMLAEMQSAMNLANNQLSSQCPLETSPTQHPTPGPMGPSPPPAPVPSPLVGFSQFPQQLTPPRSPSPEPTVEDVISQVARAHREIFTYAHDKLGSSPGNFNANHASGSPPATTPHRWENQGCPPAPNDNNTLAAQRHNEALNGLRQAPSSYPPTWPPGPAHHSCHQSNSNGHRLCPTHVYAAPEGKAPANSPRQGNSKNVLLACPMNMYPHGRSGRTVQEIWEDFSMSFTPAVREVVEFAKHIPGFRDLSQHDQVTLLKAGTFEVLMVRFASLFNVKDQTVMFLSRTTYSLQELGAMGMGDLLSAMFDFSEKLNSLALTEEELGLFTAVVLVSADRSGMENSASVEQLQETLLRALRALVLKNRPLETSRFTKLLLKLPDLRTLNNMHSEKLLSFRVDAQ
# H9c2 TAG inh = inhibitors of triacylglycerol accumulation, primary screen, cell-based, uHTS, fluorescence, H9c2; H9c2 cells, Nile Red lipid (TAG) fluorescence; cells loaded with 200 µM oleic acid; inhibition, % at 12.5 µM; actives 0.66% (n = 230,000); AID 651582, 2012;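 active = pattern-corrected inhibition of lipid staining of at least 50% with the nuclear-stain viability signal not falling by more than 50%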;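 also: 0% = DMSO wells and 100% = triacsin C control wells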
# T cruzi repl = inhibitors of intracellular T. cruzi growth, primary screen, luminescence, NIH3T3 host cells; T. cruzi beta-gal in NIH3T3, 90 h; inhibition, % (test concentration not listed); actives 1.4% (n = 300,000); AID 1885, 2009;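 active = mean inhibition across valid replicates above about 55%, limit read from the data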;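 also: signal also drops with host cell toxicity which is not excluded here; 0% = plate median of DMSO wells and 100% = zero luminescence signal; higher percent means less beta-gal luminescence so fewer parasites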
#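 System: mouse NIH/3T3 fibroblasts infected with β-gal-expressing T. cruzi Tulahuen C4 / Input: NIH/3T3 cells, 5,000 per well / Buffer or medium: Low-serum DMEM with 2% FBS / Probe or stimulus: 5000 reporter trypomastigotes per well / Schedule: ≥90 h infection period, 3 h prior cell attachment / Measured by: GalScreen luminescence, 60 min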
# PG9 Ab binder = binders of HIV-1 gp120 antibody PG9, primary screen, biochemical, TR-FRET; TR-FRET gp120-PG9 antibody binding; inhibition, % at 6.7 µM; actives 0.43% (n = 360,000); in the data active = inhibition above about 8.5%
# iPSC survival up = enhancers of single-cell hiPSC survival, primary screen, ATPlite luminescence; survival enhancement, % at 20 µM; AID 602274, 2012; actives 0.044% (n = 360,000); 100% = ROCK inhibitor wells, 0% = DMSO; in the data active = survival enhancement above about 18%;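 also: cells exposed to compounds for 16 hours before the ATP read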
# Rev-erbA confirm = modulators of Rev-erb alpha DNA binding, confirmation, biochemical, FITC-DNA, fluorescence polarization, single point; AID 1259319, 2017; activation, % at 25 µM; actives 61% (n = 3,000); shares compounds with Rev-erbA mod; 90 min;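 active = activation at or above a set limit, or at least 3 SD above the negative control mean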;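 also: 0% = 35 nM protein with DMSO and 100% = 750 nM protein high control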
# RORg counter = modulation of RORgamma DNA binding, dose response, counter-screen for Rev-erb alpha modulator project, biochemical, fluorescence polarization, FITC-DNA; IC50, µM; purified RORgamma protein-FITC-DNA binding; shares compounds with Rev-erbA mod; actives 8% (n = 910);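 active = Compounds whose fitted half-maximal concentration for disrupting protein-DNA binding is below 10 micromolar; the record names Rev-erb in its text, so the target is in doubt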
# The depositor's hits bear a star; . = no result given; ! = not confirmed by another sample.
SMILES,MIN6 prolif,Rev-erbA mod,H9c2 TAG inh,T cruzi repl,PG9 Ab binder,iPSC survival up,Rev-erbA confirm,others
N#Cc1c(-c2ccccc2F)cc(C2CC2)nc1SCC(=O)c1cccs1,-3,40*,.,24,-5,1,28*,
N#Cc1ccccc1CN1C(=O)NC(Cc2c[nH]c3ccccc23)C1=O (stereo unspecified),-1,-4,-12,6,0,-1,.,
Cc1ccc2nsnc2c1S(=O)(=O)N(Cc1ccco1)Cc1cc2cccc(C)c2[nH]c1=O,-1,26*,.,4,.,3,14,
COc1ccc(CN2CCN(CCc3ccccc3)C(CCO)C2)c(O)c1 (stereo unspecified),1,16*,9,-14,5,0,-1,
CCCCCCSc1cc(-c2nc3cc(C)ccn3c2NC2CCCCC2)ccc1OC,-8,1,12,38,1,0,.,
CC(C)(C)C(=O)Nc1ccc(Sc2ccc([N+](=O)[O-])cc2)cc1,0,-1,.,24,1,1,.,
CCc1c(C)nc(SCC(=O)c2cccs2)c(C#N)c1C,-3,3,.,19,-3,-1,.,
COc1ccc(N/N=C(\C=N\O)C(=O)c2ccc(OC)cc2)cc1,-3,4,41,5,-3,1,.,
Cc1cc(C(=O)Nc2ccc(C)c(S(=O)(=O)N3CCOCC3)c2)c(C)o1,0,-6,4,3,0,0,.,
CCCCCCN1C=CC(=C/C=C(\C#N)C(=O)OCC)C=C1,-3,58*,.,21,-14,0,30*,
CCc1cc2cc(C(=O)N3CCN(Cc4ccccc4)CC3)sc2s1,-1,-11,2,26,0,2,.,
O=C(Nc1ccc2nn(-c3ccccc3)nc2c1)c1ccc(Br)o1,-3,37*,.,26,-11,-2,26*,
CCOC(=O)C1CCN(c2c(-c3ccccc3)c3cc(Cl)ccc3[nH]c2=O)CC1,-3,37*,-24,28,-1,2,8,
c1ccc(SCCc2ccncc2)cc1,-1,.,-17,28,1,2,.,
O=C(NCc1ccccn1)Nc1ccc2c(c1)OCO2,-1,0,.,-1,0,0,.,
CCCc1ccc(Oc2c(-c3ccc(O)c(C)c3O)n[nH]c2C)cc1,-6,-3,1,14,1,0,.,
CCOC(=O)c1c(-c2ccc(C)cc2)csc1NC1=NS(=O)(=O)c2ccccc21,0,37*,.,-5,-1,1,20*,
CCC(Oc1ccccc1)C(=O)Nc1cc(C(F)(F)F)ccc1N1CCOCC1 (stereo unspecified),-7,16*,-2,3,0,0,12,
C[C@H](NC(=O)c1nc[nH]c1C(=O)NCc1ccccc1)C(=O)OC(C)(C)C,-1,11,-20,-12,0,-1,.,
CCOC(=O)Nc1ccc2c(COC(=O)CNS(=O)(=O)c3ccc(NC(C)=O)cc3)cc(=O)oc2c1,1,54*,.,-8,6,1,35*,RORg counter=>40
COc1cccc(-c2cnc(NCc3cc(Cl)ccc3O)n2C)c1,-5,.,-94,6,.,0,.,
Cc1ccnc(NC(=O)CNC(=O)c2sc3ccccc3c2Cl)c1,0,35*,20,11,6,0,6,
COc1ccc(S(=O)(=O)N2CCCCCC2)cc1C(=O)N(C)Cc1ccc(C(C)(C)C)cc1,-6,9,-9,28,3,0,.,
COc1ccc(C2CC(c3cccs3)=NN2C(=O)CSC2=NN3CCCC(=O)N=C3S2)cc1 (stereo unspecified),0,2,5,10,0,4,.,
CCc1ccc([C@@H]2C[C@H]3CN(Cc4ccccc4OC)C(=O)[C@]34CCCN24)cc1,-2,53*,.,39,-2,-1,3,
SMILES,MIN6 prolif,Rev-erbA mod,H9c2 TAG inh,T cruzi repl,PG9 Ab binder,iPSC survival up,Rev-erbA confirm,others
C=COC(=O)c1sc2nc(C)cc(C)c2c1N,1,24*,7,49,0,-1,13,
CCc1nnc(NC(=O)CSc2nc(-c3ccc(F)cc3)cc(-c3ccccc3)c2C#N)s1,.,38*,.,.,0,5,16,
CCN1CCN(Cc2ccc(NC(=O)c3cc(NC(=O)c4ccno4)cc(OC)c3)cc2C(F)(F)F)CC1,-8,-8,24,31,0,-2,.,
N#C/C(=N/Nc1ccc([N+](=O)[O-])cc1)C(=N)N1CCCCC1,.,28*,6,23,-3,0,20*,
CCN(c1ccccc1)S(=O)(=O)c1ccc(OC)c(NC(=O)Cc2ccc(F)cc2)c1,-5,6,-11,.,2,0,.,
O=C(Nc1ccccc1)c1sc(Cl)nc1-c1ccccc1,0,-1,.,-3,-1,1,.,
CCN(CC)S(=O)(=O)c1ccc(OC)c(NC(=O)c2ccc3c(c2)OCO3)c1,-1,3,.,11,-2,-1,.,
Cn1c(NC(=O)c2ccccc2)c(-c2ccccn2)c(=O)c2ccccc21,-3,-5,.,-12,1,-2,.,
Cc1nn(-c2ccccc2)c(C)c1/C=N/NC(=O)c1cc(-c2cccc3ccccc23)n[nH]1,-5,8,.,39,-2,0,.,
CN(C)/C=N/C1=C(C#N)C(c2cccs2)c2ccc3ccccc3c2O1 (stereo unspecified),.,173*,36,.,-1,1,117*,RORg counter=>40
N#C/C(=C/C1=C(N2CCOCC2)C(=C/c2ccc(Cl)cc2)/CC1)C(=O)Nc1ccccc1F,.,27*,-20,.,-1,-1,5,
COc1ccc(-c2nc(CCl)cs2)cc1,0,-4,-20,6,-2,-1,.,
COc1ccc(Cn2c(-c3ccc(C)cc3)nc3c(c(=O)c4ccccc4n3C)c2=O)cc1,0,27*,-22,51,1,9,14,
Cc1ccc(CNC(=O)Cn2cnc3cc([N+](=O)[O-])ccc3c2=O)cc1,-3,7,.,50,-2,-1,.,
Cc1ccc(N(Cc2cc3ccc(C)cc3[nH]c2=O)S(=O)(=O)c2ccccc2)cc1,-4,34*,.,13,-1,0,19*,
CCC(C)Sc1ccc(-c2nc3cc(C)ccn3c2NC2CCCCC2)cc1 (stereo unspecified),-6,20*!,22,.,6,-2,19*,
